This passage reports PC95 and PC50 results from ChEMBL document CHEMBL3045714, “Insect antifeedants from tropical plants: structures of dumnin and dumsenin” (2004).

Molecules are shown by their SMILES.

Assay type in all cases: functional
Assay [1] deals with Pectinophora gossypiella. Description: Antifeedant activity against second-instar larvae of Pectinophora gossypiella (pink bollworm) assessed as concentration required for 95 % protection of host plant substrate after 48 hr by leaf disk assay. In short, it runs like this: (§1)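 Leaf disks (1 cm²) punched from glandless cotton cultivar, randomized, 12 per Petri dish on moistened filter paper; alternate disks treated on upper surface with 25 μL acetone or 0–100 μg sample in 25 μL acetone. Three larvae per dish, 22 °C, dark, 48 h; percent disk area eaten vs control scored visually. PC50/PC95 = ca. 50/95% protection; triplicate on separate occasions, mean.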

For assay [2], the system named is Pectinophora gossypiella. Description: Antifeedant activity against second-instar larvae of Pectinophora gossypiella (pink bollworm) assessed as concentration required for 50 % protection of host plant substrate after 48 hr by leaf disk assay. In short, it runs like this:
as §1

Assay [3] deals with Spodoptera frugiperda. Description: Antifeedant activity against second-instar larvae of Spodoptera frugiperda (fall armyworm) assessed as concentration required for 95 % protection of host plant substrate after 48 hr by leaf disk assay. The essentials: as §1
Assay [4] relates to Spodoptera frugiperda. Description: Antifeedant activity against second-instar larvae of Spodoptera frugiperda (fall armyworm) assessed as concentration required for 50 % protection of host plant substrate after 48 hr by leaf disk assay. In short, it runs like this: as §1

`CC(=O)O[C@H]1[C@H](OC(C)=O)[C@]2(C)[C@@H](c3ccoc3)C[C@@H]3O[C@@]32[C@@]2(C)[C@H](OC(=O)Cc3ccccc3)C[C@H]3C(C)(C)O[C@]4(O)C(=O)CC[C@]34[C@@H]12` [DUMNIN]: the PC95 in assay [1] came to 16 µg/mL. The PC50 in assay [2] was 1 µg/mL.
As to `CC(=O)O[C@H]1[C@H](OC(C)=O)[C@@]2(C)C(=CC[C@@H]2c2ccoc2)[C@@]2(C)C(=O)C[C@H]3C(C)(C)O[C@]4(O)C(=O)CC[C@]34[C@@H]12` [DUMSENIN], the PC95 was found to be 4 µg/mL in assay [3] and 8 µg/mL in assay [1]. Moreover, the PC50 in assay [4] worked out at 1 µg/mL; in assay [2] it was 2 µg/mL.
As for `CC(=O)O[C@H]1[C@H](OC(C)=O)[C@]2(C)[C@@H](c3ccoc3)C[C@@H]3O[C@@]32[C@@]2(C)[C@H](OC(=O)CC(C)C)C[C@H]3C(C)(C)O[C@]4(O)C(=O)CC[C@]34[C@@H]12` [DUMSIN], the PC95 in assay [1] was found to be 8 µg/mL. Also, in assay [2], the PC50 worked out at 1 µg/mL.
Turning to `CC(=O)O[C@@H]1[C@@H]2[C@@]34CC(=O)C[C@@H]3OC(C)(C)[C@@H]4CC(=O)[C@@]2(C)[C@@]23O[C@@H]2C[C@H](c2ccoc2)[C@]3(C)[C@H]1OC(C)=O` [ZUMSIN], the PC95 came out at 16 µg/mL in assay [3] and 8 µg/mL in assay [1]. The PC50 turned out to be 2 µg/mL in assay [4] and 1 µg/mL in assay [2].
